{"source": "paper PMC3702173", "about": "(Circulation research, 2013)", "key": {"[1]": {"system": "activated CD11b and VLA4 (β1- and β2-integrins) on monocytes", "test": "Integrin activation", "format": "cell-based, human", "conditions": "LL37 1µg/ml; for Integrin activation on non-classical CD14^+CD16^++ monocytes: MCP-1 50ng/ml, Online Figure V"}, "HUVEC": {"system": "HUVEC", "test": "Transendothelial transport", "format": "cell-based, human", "conditions": "for Effect on transendothelial LL37 transportation: pretreatment of HUVEC with inhibitor or enzyme"}, "[2]": {"system": "murine monocytes (ICAM-1 or VCAM-1 binding)", "format": "cell-based, mouse", "conditions": "PMA 50ng/ml, MCP-1 50ng/ml, CRAMP 1µg/ml; ICAM-1-Fc or VCAM-1-Fc; n=5", "outline": "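Mouse peripheral leukocytes exposed to PMA (50ng/ml), MCP-1 (50ng/ml) or CRAMP (1µg/ml) with ICAM-1-Fc or VCAM-1-Fc plus anti-Fc antibody; monocyte subsets gated by CD45, CD11b, CD115 and Gr1 staining; ligand binding read by flow cytometry; n=5.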"}, "[3]": {"system": "classical CD14^++CD16^− monocytes", "format": "cell-based, human", "conditions": "for Monocyte adhesion to P-selectin/ICAM-1 or P-selectin/VCAM-1: substance coimmobilized, LL37/MCP1 n=8, mLL37 n=3"}, "classical monocytes": {"system": "classical monocytes", "test": "Classical monocyte accumulation in peritoneum upon stimulation with TNF", "format": "in vivo, mouse", "conditions": "CRAMP-deficient mice, local application of CRAMP, unpublished data"}, "non-classical monocytes": {"system": "non-classical monocytes", "conditions": "mouse cremaster muscle in vivo", "outline": "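Cx3cr1egfp/WT mice, either with intact white cell count or made neutropenic with 1A8 (50µg i.p., 12h before), got TNF (50ng, 12h) intrascrotally. Anti-Ly6C (1µg i.v.) separated subsets, with non-classical monocytes GFP+ only. Cremaster adhesion was quantified by intravital microscopy; n=6.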"}, "[4]": {"system": "endothelium (baso-apical transport of CRAMP)", "format": "in vivo, mouse", "conditions": "n=4", "outline": "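Neutropenic Darc−/− mice (1A8, 50µg/mouse i.p., 8h before stimuli) were injected intrascrotally with TNF (50ng, 4h) plus CRAMP (1µg). Fluorescent beads conjugated with anti-CRAMP antibody were then injected, and immobilised luminal beads were counted by intravital microscopy; n=4.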"}, "[5]": {"system": "classical monocytes (Ly6C^+)", "format": "in vivo, mouse"}, "P2X7 [6]": {"system": "P2X7", "test": "Surface plasmon resonance, receptor proteoliposomes on immobilized LL37", "format": "binding", "conditions": "LL37 immobilized on CM4 chip; receptor-containing proteoliposomes; not shown"}, "FPR2": {"system": "FPR2", "conditions": "ref [6]; cited from earlier work"}, "neutrophils": {"system": "neutrophils", "conditions": "ref [24]; cited from earlier work"}, "[7]": {"system": "endothelial adhesion molecules on HUVEC", "test": "Expression of endothelial adhesion molecules on HUVEC", "format": "cell-based, human", "conditions": "treatment of HUVEC with LL37"}, "[8]": {"system": "human non-classical CD14^+CD16^++ monocytes", "format": "cell-based", "conditions": "LL37 (1µg) deposited 15 min prior to perfusion; TNF-activated HUVEC; n=6", "outline": "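Human non-classical CD14+CD16++ monocytes perfused in a flow chamber over HUVEC monolayers activated with TNF (20ng, 12h); LL37 (1µg) deposited on the monolayer 15 min before perfusion; adherent cells counted; n=6.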"}, "monocytes": {"system": "monocytes", "conditions": "ref [40]; cited from earlier work"}, "P2X7 [9]": {"system": "P2X7", "conditions": "LPS-primed monocytes; via P2X7; ref [41]; cited from earlier work"}, "DARC": {"system": "DARC", "test": "Interaction of DARC and LL37", "format": "binding", "conditions": "Online Figure IV"}, "[10]": {"system": "various T-cells, smooth muscle cells, and epithelial cells", "conditions": "ref [44], [45]; cited from earlier work"}}, "note": "“Also recorded” adds a separate entry of the source.", "data": [{"compound": "CCCCOc1ccc(C(=O)NN2C(=O)c3ccccc3NC2c2ccc(O)cc2)cc1", "note": "(stereo not shown) [quin-C7, reference compound]", "values": [{"measurement": "Effect on LL37-induced integrin activation", "setting": "[1]; quin-C7 1µM, U73122 100nM, classical monocytes, n=4", "result": "fully abrogated integrin activation induced by LL37"}]}, {"compound": "COc1cc2c(c(OC)c1OC)-c1ccc(OC)c(=O)cc1[C@@H](NC(C)=O)CC2", "note": "[colchicine]", "values": [{"measurement": "Effect on transendothelial LL37 transportation", "setting": "HUVEC; n=6", "result": "abrogated"}]}, {"compound": "boc-PLPLP", "values": [{"measurement": "Effect on transendothelial LL37 transportation", "setting": "HUVEC; n=6", "result": "did not impact on transendothelial LL37 transportation"}]}, {"compound": "CCCCCCCCCCCCCC(=O)O[C@@H]1[C@@H](C)[C@@]2(O)[C@@H](C=C(CO)C[C@]3(O)C(=O)C(C)=C[C@@H]23)[C@@H]2C(C)(C)[C@]12OC(C)=O", "note": "[PMA, phorbol-12-myristate-13-acetate, reference compound]", "values": [{"measurement": "ICAM-1 and VCAM-1 binding to classical monocytes", "setting": "[2]", "result": "increased binding of ICAM-1 or VCAM-1"}]}, {"compound": "MCP1: classical chemokine, CCR2 ligand (CCL2/MCP-1)", "values": [{"measurement": "ICAM-1 and VCAM-1 binding to classical monocytes", "setting": "[2]", "result": "increased binding of ICAM-1 or VCAM-1"}, {"measurement": "Integrin activation on non-classical CD14^+CD16^++ monocytes", "setting": "[1]", "result": "not on non-classical CD14^+CD16^++ monocytes"}, {"measurement": "Monocyte adhesion to P-selectin/ICAM-1 or P-selectin/VCAM-1", "setting": "[3]", "result": "strongly enhanced monocyte adhesion"}]}, {"compound": "Cc1ccc(C(=O)Nc2ccc(S(=O)(=O)O)c3cc(S(=O)(=O)O)cc(S(=O)(=O)O)c23)cc1NC(=O)c1cccc(NC(=O)Nc2cccc(C(=O)Nc3cc(C(=O)Nc4ccc(S(=O)(=O)O)c5cc(S(=O)(=O)O)cc(S(=O)(=O)O)c45)ccc3C)c2)c1", "note": "[suramin]", "values": [{"measurement": "Effect on transendothelial LL37 transportation", "setting": "HUVEC; n=6", "result": "did not impact on transendothelial LL37 transportation"}]}, {"compound": "CRAMP", "values": [{"measurement": "Accumulation of classical monocytes into peritoneum", "setting": "classical monocytes", "result": "rescued by local application of CRAMP"}, {"measurement": "ICAM-1 and VCAM-1 binding to classical monocytes", "setting": "[2]", "result": "increased binding of ICAM-1 or VCAM-1; also recorded: enhances ICAM-1 and VCAM-1 binding to classical monocytes"}, {"measurement": "Adhesion of non-classical monocytes, mouse cremaster", "setting": "non-classical monocytes", "result": "not of non-classical monocytes"}, {"measurement": "Transportation of CRAMP across endothelium in Darc^−/− mice", "setting": "[4]; neutropenic Darc^−/− mice, TNF 50ng, 4h, and CRAMP 1µg intrascrotal", "result": "maintained in Darc^−/− mice"}, {"measurement": "Luminal CRAMP in WT mice", "setting": "[4]; neutropenic WT mice, TNF 50ng and CRAMP 1µg intrascrotal", "result": "luminal CRAMP was detected 4h after intrascrotal CRAMP injection"}, {"measurement": "Adhesion of classical monocytes in Cramp^−/− mice", "setting": "[5]; Cramp^−/− mice, intrascrotal TNF with CRAMP 1µg vs TNF alone, n=5", "result": "restored the defect in Cramp^−/− mice; also recorded: restores adhesion of classical monocytes"}, {"measurement": "Adhesion of classical monocytes, overall statement, mouse cremaster", "setting": "[5]; mouse cremaster muscle in vivo", "result": "induce adhesion of classical monocytes"}, {"measurement": "Adhesion of classical monocytes in Fpr1^−/− mice", "setting": "[5]; neutropenic Fpr1^−/− mice, TNF and CRAMP 1µg, n=6", "result": "resulted in increased adhesion in Fpr1^−/− mice"}, {"measurement": "Adhesion of classical monocytes in Fpr2^−/− mice", "setting": "[5]; neutropenic Fpr2^−/− mice, TNF and CRAMP 1µg, n=6", "result": "this response was not observed in Fpr2^−/− mice"}]}, {"compound": "CCCCC[C@@H](O)[C@H]1C(=O)O[C@H](C)[C@@H](O)/C=C/C=C/C=C/C=C/C=C(\\C)[C@@H](O)C[C@H](O)C[C@H](O)C[C@H](O)C[C@H](O)C[C@H](O)C[C@@H]1O", "note": "[filipin]", "values": [{"measurement": "Effect on transendothelial LL37 transportation", "setting": "HUVEC; n=6", "result": "clear-cut decreases of LL37 transcytosis"}]}, {"compound": "Cc1ccc2c(c1)C1(CCN(CCc3nc(-c4ccccc4)oc3C)CC1)OC(=O)N2", "note": "[RS504393, reference compound]", "values": [{"measurement": "Effect on MCP1-mediated monocyte adhesion", "setting": "[3]; RS504393 1µM, P-selectin/ICAM-1 or P-selectin/VCAM-1, n=8", "result": "blocked"}]}, {"compound": "C=C1[C@@H](C)[C@H]2[C@H](Cc3ccccc3)NC(=O)[C@]23OC(=O)/C=C/[C@H](O)CCC[C@@H](C)C/C=C/[C@H]3[C@@H]1O", "note": "[cytochalasin B]", "values": [{"measurement": "Effect on transendothelial LL37 transportation", "setting": "HUVEC; n=6", "result": "abrogated"}]}, {"compound": "LL37: human cathelicidin; linear peptide; FITC-labelled form used in transport experiment", "values": [{"measurement": "Binding to P2X7", "setting": "P2X7 [6]", "result": "no interaction with LL37"}, {"measurement": "Effect of serum on direct chemotactic activity", "setting": "FPR2", "result": "not affected by serum"}, {"measurement": "Apoptotic cell death in neutrophils", "setting": "neutrophils", "result": "inhibit apoptotic cell death in neutrophils"}, {"measurement": "Effect on expression of endothelial adhesion molecules", "setting": "[7]", "result": "did not impact on expression of endothelial adhesion molecules"}, {"measurement": "Integrin activation on non-classical CD14^+CD16^++ monocytes", "setting": "[1]", "result": "not on non-classical CD14^+CD16^++ monocytes"}, {"measurement": "Monocyte adhesion to P-selectin/ICAM-1 or P-selectin/VCAM-1", "setting": "[3]", "result": "strongly enhanced monocyte adhesion"}, {"measurement": "Adhesion of non-classical monocytes, in vitro flow chamber", "setting": "[8]", "result": "not of non-classical monocytes"}, {"measurement": "Production and release of IL8", "setting": "monocytes", "result": "induces the production and release of IL8 from monocytes"}, {"measurement": "Processing and release of IL-1 β", "setting": "P2X7 [9]", "result": "induced processing and release of the potent cytokine IL-1 β"}, {"measurement": "Interaction with DARC", "setting": "DARC", "result": "could not detect an interaction between DARC and LL37"}, {"measurement": "Apoptosis", "setting": "[10]", "result": "promotes apoptosis in various T-cells, smooth muscle cells, and epithelial cells"}, {"measurement": "Transendothelial LL37 transportation at 4°C", "setting": "HUVEC; 4 °C, n=6", "result": "abrogated at 4 °C"}, {"measurement": "Time until LL37 accumulation on HUVEC surface", "setting": "HUVEC; time course, antibody-stained surface-bound LL37", "result": "≥ 2", "unit": "h"}]}, {"compound": "O=C(Nc1ccc([N+](=O)[O-])cc1O)Nc1ccccc1Br", "note": "[SB225002]", "values": [{"measurement": "Effect on transendothelial LL37 transportation", "setting": "HUVEC; n=6", "result": "did not impact on transendothelial LL37 transportation"}]}]}
